Test [1] addresses 5-hydroxytryptamine receptor 6 (Homo sapiens, UniProt P50406). The test can be described thus: Antagonist activity at human recombinant 5-HT6 receptor expressed in HEK293 cells assessed as inhibition of serotonin-induced intracellular cAMP accumulation by LANCE technique. The test is classed as functional, cell-based. Summed up: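 Cells continuously express recombinant human 5-HT6 receptors. Serotonin stimulation raises intracellular cyclic AMP, which was monitored continuously by LANCE technology. Read-out was inhibition of the serotonin-dependent cAMP response.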
Background: Changes in cAMP serve as a functional read-out for many G protein-coupled receptors.

Test [2] addresses T1, Histamine H1 receptor (Homo sapiens, UniProt P35367). Kind of test: Antagonist activity at human histamine H1 receptor in SK-N-SH cells assessed as inhibition of histamine-induced calcium level increase during phase-1 compound incubated before histamine addition by Fura-2 based fluorometric assay. The test is classed as functional, cell-based. Summed up:
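H1 receptor Ca-dependent signalling was measured in SK-N-SH cells as blockade of histamine-induced calcium flow in phase-I. IC50 values were reported.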

For test [3], the target named is T1, Histamine H1 receptor. Kind of test: Antagonist activity at human histamine H1 receptor in SK-N-SH cells assessed as inhibition of histamine-induced calcium flow during phase-II compound dosed after histamine addition by Fura-2 based fluorometric assay. The test is classed as functional.
The nature of test [4]: Inhibition of L-type calcium channel.
The target in test [5] is Acetylcholinesterase (Homo sapiens, UniProt P22303). Kind of test: Inhibition of AChE.
Chain of Acetylcholinesterase (P22303 whole entry, the tested form may be a part): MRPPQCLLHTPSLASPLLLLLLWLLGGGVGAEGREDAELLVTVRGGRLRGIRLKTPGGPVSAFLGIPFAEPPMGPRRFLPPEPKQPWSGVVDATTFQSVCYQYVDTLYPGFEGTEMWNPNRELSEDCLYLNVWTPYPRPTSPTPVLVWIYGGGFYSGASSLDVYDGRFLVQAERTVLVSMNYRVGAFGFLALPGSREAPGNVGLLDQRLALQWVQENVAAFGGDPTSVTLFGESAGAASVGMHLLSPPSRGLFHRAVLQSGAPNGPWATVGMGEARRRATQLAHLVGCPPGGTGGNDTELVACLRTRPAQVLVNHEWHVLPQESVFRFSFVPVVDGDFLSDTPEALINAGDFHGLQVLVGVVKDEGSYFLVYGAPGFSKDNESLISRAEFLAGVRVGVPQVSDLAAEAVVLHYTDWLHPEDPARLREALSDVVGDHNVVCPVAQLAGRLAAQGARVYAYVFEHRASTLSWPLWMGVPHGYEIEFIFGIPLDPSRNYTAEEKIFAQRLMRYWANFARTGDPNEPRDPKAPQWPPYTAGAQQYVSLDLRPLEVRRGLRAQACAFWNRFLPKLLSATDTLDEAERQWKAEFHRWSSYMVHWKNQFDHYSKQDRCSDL
Test [6] is described as follows: Neuroprotective activity in cerebellum cell culture assessed as protection against beta-amyloid fragment Abeta (25-35)-induced neurotoxicity. The test is classed as functional, tissue-based.
Test [7] deals with Glutamate NMDA receptor (Rattus norvegicus) (UniProt P35439+Q00959+Q00960+Q00961+Q62645+Q8VHN2+Q9R1M7). The test can be described thus: Inhibition of NMDA receptor in rat brain cortical neurons assessed as blocking of NMDA-induced currents. In kind it is tissue-based.
The target in test [8] is Cholinesterase (Homo sapiens, UniProt P06276). The test can be described thus: Inhibition of BuChE.
Chain of Cholinesterase (P06276 whole entry): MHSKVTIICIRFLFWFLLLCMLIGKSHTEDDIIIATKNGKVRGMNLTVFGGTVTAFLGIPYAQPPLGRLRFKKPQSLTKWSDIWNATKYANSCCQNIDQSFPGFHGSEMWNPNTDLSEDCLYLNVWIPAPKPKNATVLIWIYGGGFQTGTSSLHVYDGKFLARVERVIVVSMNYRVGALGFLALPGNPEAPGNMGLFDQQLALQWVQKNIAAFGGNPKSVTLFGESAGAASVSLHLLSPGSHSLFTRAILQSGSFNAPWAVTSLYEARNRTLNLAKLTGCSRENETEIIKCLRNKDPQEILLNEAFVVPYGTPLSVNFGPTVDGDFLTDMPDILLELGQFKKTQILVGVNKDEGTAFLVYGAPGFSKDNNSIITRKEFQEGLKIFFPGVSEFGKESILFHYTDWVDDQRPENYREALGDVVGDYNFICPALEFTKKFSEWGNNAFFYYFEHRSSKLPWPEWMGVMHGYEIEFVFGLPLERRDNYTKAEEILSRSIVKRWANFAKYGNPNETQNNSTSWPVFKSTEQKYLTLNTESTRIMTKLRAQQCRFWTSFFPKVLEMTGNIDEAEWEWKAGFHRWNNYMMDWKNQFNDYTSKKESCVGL

We go through 24 compounds from ChEMBL document CHEMBL1782051, “Synthesis and biological evaluation of novel gamma-carboline analogues of Dimebon as potent 5-HT6 receptor antagonists” (Bioorg Med Chem Lett, 2009).

T1 sequence (P35367 whole entry): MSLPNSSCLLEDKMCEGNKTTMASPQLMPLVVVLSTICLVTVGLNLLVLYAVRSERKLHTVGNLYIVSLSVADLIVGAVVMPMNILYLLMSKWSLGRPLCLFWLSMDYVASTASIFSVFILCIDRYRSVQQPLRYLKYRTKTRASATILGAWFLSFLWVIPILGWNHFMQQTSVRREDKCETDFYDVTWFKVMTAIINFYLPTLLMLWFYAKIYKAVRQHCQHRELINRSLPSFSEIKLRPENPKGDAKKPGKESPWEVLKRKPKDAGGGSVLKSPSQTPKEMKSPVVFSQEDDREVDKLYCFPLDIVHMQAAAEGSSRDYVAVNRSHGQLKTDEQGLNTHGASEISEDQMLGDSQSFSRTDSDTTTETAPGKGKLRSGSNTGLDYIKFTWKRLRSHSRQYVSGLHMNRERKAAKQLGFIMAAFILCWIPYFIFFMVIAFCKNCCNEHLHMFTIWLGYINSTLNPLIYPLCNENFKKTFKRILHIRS
Chain of 5-hydroxytryptamine receptor 6 (P50406 whole entry): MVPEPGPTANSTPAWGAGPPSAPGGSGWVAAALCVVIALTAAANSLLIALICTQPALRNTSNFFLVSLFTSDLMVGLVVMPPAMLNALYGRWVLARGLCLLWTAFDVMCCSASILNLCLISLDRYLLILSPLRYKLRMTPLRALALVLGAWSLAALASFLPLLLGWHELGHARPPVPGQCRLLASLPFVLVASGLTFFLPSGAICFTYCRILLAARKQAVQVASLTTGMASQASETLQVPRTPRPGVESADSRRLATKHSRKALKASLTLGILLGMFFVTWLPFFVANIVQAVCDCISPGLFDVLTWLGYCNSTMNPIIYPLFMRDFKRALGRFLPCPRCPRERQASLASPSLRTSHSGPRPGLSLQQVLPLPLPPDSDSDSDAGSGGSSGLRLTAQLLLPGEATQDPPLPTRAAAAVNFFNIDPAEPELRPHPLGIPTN

For orientation: IC50 means the concentration at which inhibition is half-maximal. `CN1CCc2c(c3cc(C(F)(F)F)ccc3n2CCc2ccccn2)C1`: the 50% inhibitory concentration (IC50) turned out to be 1.59 µM in test [1] (read-out: IC50), 0.56 µM in test [2] and 1.59 µM in test [3].

Take `CN1CCc2c(c3cc(C#N)ccc3n2CCc2ccccn2)C1`: the 50% inhibitory concentration (IC50) in test [1] (read-out: IC50) was 7.47 µM; in test [2] it was 1.29 µM.

For the compound `Cc1ccc2c(c1)c1c(n2CCc2cccnc2)CCN(C2CCN(C)CC2)C1`, the IC50 result in test [1] (hek293) is “Not Active”; in test [2], 2.79 µM.

For `CN1CCc2c(c3cc(F)ccc3n2CCc2ccccn2)C1`, the IC50 in test [1] (read-out: IC50) came to 2.98 µM; in test [2], 0.94 µM; in test [3], 0.61 µM.

As to `Cc1ccc2c(c1)c1c(n2CCc2ccncc2)CCN(C2CCN(C)CC2)C1`, the IC50 result was “Not Active” in test [1] (hek293) and 7.57 µM in test [2].

In the case of `CN1CCc2c(c3cc(C(F)(F)F)ccc3n2CCc2ccncc2)C1`, the IC50 in test [1] (read-out: IC50) is 6.4 µM; in test [2], 0.22 µM.

As for `Cc1ccc2c(c1)c1c(n2CCc2ccncc2)CCN(C)C1`, the values for the IC50 in test [1] (read-out: IC50), in test [2] and in test [3] were 0.37 µM, 0.16 µM and 3.98 µM, respectively.

With `Cc1ccc2c(c1)c1c(n2CCc2cnccn2)CCN(C)C1`, the figures for the IC50 in test [1] (read-out: IC50), in test [2] and in test [3] were 2.06 µM, 0.32 µM and 7.94 µM, respectively.

As to `CN1CCc2c(c3cc(C(=O)O)ccc3n2CCc2ccncc2)C1`, the IC50 in test [1] (read-out: IC50) and in test [2] was greater than 10 µM in each case.

`CN1CCc2c(c3cc(-c4cccnc4)ccc3n2CCc2ccccn2)C1`: the figures for the 50% inhibitory concentration (IC50) in test [1] (read-out: IC50) and in test [2] were 43.2 µM and 7.16 µM, respectively.

As for `COc1ccc2c(c1)c1c(n2CCc2ccccn2)CCN(C)C1`, the concentration for half-maximal inhibition (IC50) was 8.36 µM in test [1] (read-out: IC50) and 4.67 µM in test [2].

With `Cc1ccc2c(c1)c1c(n2CCc2cccnc2)CCN(C)C1`, the IC50 in test [1] (read-out: IC50) amounted to 0.44 µM; in test [2], 0.5 µM; in test [3], 3.16 µM.

Turning to `COc1ccc2c(c1)c1c(n2CCc2ccncc2)CCN(C)C1`, the IC50 in test [1] (read-out: IC50) came to 4.34 µM; in test [2] it was 0.39 µM.

On to `CN1CCc2c(c3cc(F)ccc3n2CCc2cccnc2)C1`, for which the 50% inhibitory concentration (IC50) is greater than 10 µM in test [1] (read-out: IC50), 0.65 µM in test [2] and 0.93 µM in test [3].

As to `CN1CCc2c(c3ccccc3n2CCc2cccnc2)C1`, the IC50 in test [1] (read-out: IC50) amounted to 5.99 µM; in test [2], 0.1 µM; in test [3], 0.41 µM.

With `Cc1ccc(CCn2c3c(c4cc(F)ccc42)CN(C)CC3)cn1`, the IC50 in test [1] (read-out: IC50) was 10.7 µM; in test [2], 0.11 µM; in test [3], 0.73 µM.

A word on the EC50: it is the midpoint of the concentration-response curve. For the compound `Cc1ccc2c(c1)c1c(n2CCc2ccc(C)nc2)CCN(C)C1` [LATREPIRDINE], the IC50 in test [1] (read-out: IC50) was determined as 0.89 µM; in test [2], 0.16 µM; in test [4], 57 µM; in test [5], 45 µM; in test [3], 1.58 µM; in test [8] it was 7.9 µM. Further, the EC50 in test [6] turned out to be 25 µM. The ED50 in test [7] worked out at 42 µM.

`CN1CCc2c(c3cc(F)ccc3n2CCc2ccncc2)C1`: the results for the IC50 in test [1] (read-out: IC50), in test [2] and in test [3] were 3.24 µM, 0.12 µM and 0.47 µM, respectively.

For the compound `CN1CCc2c(c3ccccc3n2CCc2ccccn2)C1`, the IC50 in test [1] (read-out: IC50) is 15.8 µM; in test [2], 1.82 µM; in test [3] it was 0.93 µM.

For `CN1CCc2c(c3cc(Br)ccc3n2CCc2ccccn2)C1`, the IC50 in test [1] (read-out: IC50) was determined as 1.04 µM; in test [2] it was 0.12 µM.

In the case of `CN1CCc2c(c3ccccc3n2CCc2ccncc2)C1`, the IC50 in test [1] (read-out: IC50) came out at 8.91 µM; in test [2], 0.12 µM; in test [3], 0.5 µM.

Take `Cc1ccc2c(c1)c1c(n2CCc2ccccn2)CCN(C)C1`: the concentration for half-maximal inhibition (IC50) in test [1] (read-out: IC50) stood at 0.86 µM; in test [2], 0.5 µM; in test [3] it was 10 µM.

Consider `Cc1ccc2c(c1)c1c(n2CCc2ccccn2)CCN(C2CCN(C)CC2)C1`, for which the IC50 entry is “Not Active” in test [1] (hek293) and greater than 10 µM in test [2].

In the case of `CN1CCc2c(c3cc(C(F)(F)F)ccc3n2CCc2cccnc2)C1`, the IC50 is 5.8 µM in test [1] (read-out: IC50) and greater than 10 µM in test [2].
